Activity calls are given as the source filed them. The rule behind the calls is not given here.
How the values were obtained:
Platelet [1] = assay: Cytotoxicity against human Platelet assessed as increase in LDH leakage at 200 uM after 10 mins by LDH assay; format: cell-based
In short: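 Washed platelets (3x10^8/mL) incubated 10 min at 37°C with compound (200 μM), then centrifuged 800 x g for 8 min. Supernatant LDH kit read at 490 nm; 10% Triton X-100 served as positive control.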

[2] = (§1) Inhibition of collagen-induced platelet aggregation in human platelet preincubated for 5 mins followed by collagen-stimulation and measured after 6 mins by lumi-aggregometric method; format: functional, tissue-based
In short: (§2)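 Light transmission aggregometry of washed human platelets (3x10^8/mL) preincubated 5 min with 2 mM CaCl2 plus compound (0.2 to 200 μM; DMSO 0.2% vehicle). Aggregation induced by TRAP-6 (5 μM) or collagen (1 μg/mL) and followed 6 min. IC50 from dose-response curves, mean ± SEM of three experiments. S.I. = IC50 TRAP-6/IC50 collagen.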

[3] = (§3) Inhibition of TRAP6-induced platelet aggregation in human platelet preincubated for 5 mins followed by TRAP6-stimulation and measured after 6 mins by lumi-aggregometric method; format: functional, tissue-based; in short: as §2
[4] = Selectivity index, ratio of IC50 for inhibition of TRAP6-induced platelet aggregation in human platelet to IC50 for inhibition of collagen-induced platelet aggregation in human platelet; format: functional; in short: as §2
Platelet [5] = assay: as §1; format: functional, tissue-based; conditions: time 11.0 min; in short: as §2
Platelet [6] = assay: as §3; format: functional, tissue-based; conditions: time 11.0 min; in short: as §2
[7] = Inhibition of collagen-induced platelet aggregation in human platelet preincubated for 5 mins followed by 2 ug/ml collagen-stimulation and measured after 6 mins by lumi-aggregometric method relative to control; format: functional; conditions: time 11 min
In short: (§4)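 Washed platelets (3x10^8/mL) preincubated 5 min with 2 mM CaCl2 plus compound, then challenged at maximal agonist level, 10 μM TRAP-6 or 2 collagen as printed. Transmission followed 6 min and compared with DMSO 0.2% control; n=3.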

[8] = Inhibition of TRAP6-induced platelet aggregation in human platelet preincubated for 5 mins followed by 10 uM TRAP6-stimulation and measured after 6 mins by lumi-aggregometric method relative to control; format: functional; conditions: time 11 min; in short: as §4
Platelet [9] = assay: Effect on platelet activation in human collagen/TRAP6-inducrd human Platelet assessed as positive subpopulation cells at 2 to 20 uM by annexin V-FITC staining based flow cytometric analysis; format: functional, tissue-based; conditions: dose 2-20 µM
In short: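 Washed platelets (3x10^8/mL) preincubated 5 min with 2 mM CaCl2 plus compound and stimulated with collagen + TRAP-6. Diluted in annexin V binding buffer and stained with annexin V-FITC and anti-CD61-PE for 25 min in the dark; flow cytometry.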

Platelet [10] = assay: Antiplatelet activity in human Platelet assessed as inhibition of collagen-induced p-selectin protein expression at 2 to 20 uM by flow cytometric analysis; format: functional, cell-based; conditions: dose 2-20 µM
Platelet [11] = assay: Antiplatelet activity in human Platelet assessed as inhibition of collagen-induced GP2a/3b activation at 2 to 20 uM by flow cytometric analysis; format: functional, cell-based; conditions: dose 2-20 µM
Platelet [12] = assay: Antiplatelet activity in human Platelet assessed as intracellular calcium level at 2 to 20 uM preincubated for 5 mins and measured for 15 sec by Fluo-3-AM staining based assay; format: functional, cell-based; conditions: dose 2-20 µM
In short: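 Washed platelets (5x10^7/mL) loaded with Fluo-3-AM (0.4 μM) for 30 min at RT, then given vehicle (DMSO 0.2%) or compound for 5 min. Baseline recorded 15 s, then FCCP (1 μM) added and read 60 s more by flow cytometry. Expressed relative to control.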

Platelet [13] = assay: Antiplatelet activity in human Platelet assessed as inhibition of collagen-induced ATP secretion at 2 to 20 uM by Cell Titer-Glo luminescent cell viability assay; format: functional, cell-based; conditions: dose 2-20 µM
Platelet [14] = assay: Antiplatelet activity in human Platelet assessed as intracellular NADH level at 2 to 20 uM by fluorescence assay; format: functional, cell-based; conditions: dose 2-20 µM
In short: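 NAD(P)H autofluorescence in resting washed platelets, excitation 340 nm and emission 428 nm. Mean ± SEM of n=3.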

Platelet [15] = assay: Antiplatelet activity in human Platelet assessed as mitochondrial membrane potential loss at 2 to 20 uM by TMRM staining based flow cytometric analysis; format: functional, cell-based; conditions: dose 2-20 µM
In short: (§5)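 Washed platelets loaded with TMRM (100 nM), then incubated with DMSO 0.2%, compound or FCCP (1 μM) at 37°C for 20 min; ΔΨm by flow cytometry.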

Platelet [16] = assay: Antiplatelet activity in human Platelet assessed as ROS production at 2 to 20 uM by DHE staining based flow cytometric analysis; format: functional, cell-based; conditions: dose 2-20 µM
In short: (§6)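 Washed human platelets (5x10^7/mL) exposed to compounds with 10 μM dihydroethidium for 20 min at 37°C; ROS read by flow cytometry. Mean ± SEM of three experiments.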

Platelet [17] = assay: Antiplatelet activity in human Platelet assessed as intracellular ATP level at 2 to 20 uM by Cell Titer-Glo luminescent cell viability assay; format: functional, cell-based; conditions: dose 2-20 µM
In short: (§7)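 Intraplatelet ATP in resting washed human platelets measured by CellTiter-Glo luminescence following the kit instructions. Mean ± SEM of n=3 experiments.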

Platelet [18] = assay: Antiplatelet activity in human Platelet assessed as inhibition of TRAP6-induced p-selectin protein expression at 2 to 20 uM by flow cytometric analysis; format: functional, cell-based; conditions: dose 2-20 µM
Platelet [19] = assay: Antiplatelet activity in human Platelet assessed as inhibition of TRAP6-induced GP2a/3b activation at 2 to 20 uM by flow cytometric analysis; format: functional, cell-based; conditions: dose 2-20 µM
Platelet [20] = assay: Antiplatelet activity in human Platelet assessed as inhibition of TRAP6-induced CD63 expression at 2 to 20 uM by flow cytometric analysis; format: functional, cell-based; conditions: dose 2-20 µM
Platelet [21] = assay: Antiplatelet activity in human Platelet assessed as inhibition of TRAP6-induced ATP secretion at 2 to 20 uM by Cell Titer-Glo luminescent cell viability assay; format: functional, cell-based; conditions: dose 2-20 µM
Platelet [22] = assay: Antiplatelet activity in human Platelet assessed as mitochondrial membrane potential loss at 20 uM by TMRM staining based flow cytometric analysis; format: functional, cell-based; in short: as §5
Platelet [23] = assay: Antiplatelet activity in human Platelet assessed as increase in ROS production at 20 uM by DHE staining based flow cytometric analysis; format: functional, cell-based; in short: as §6
Platelet [24] = assay: Antiplatelet activity in human Platelet assessed as decrease in intracellular ATP level at 20 uM by Cell Titer-Glo luminescent cell viability assay; format: functional, cell-based; in short: as §7

| IC50 [2] [µM] | IC50 [3] [µM] | Compound | Activity (Platelet [1]) | Ratio IC50 [4] | also measured |
| --- | --- | --- | --- | --- | --- |
|  |  | CCCCCCCC1=CC(C)(C)c2c(O)ccc(O)c2C1=O | Toxic |  |  |
| 35.3 | 31.9 | CCC1(CC)C=CC(=O)c2c(O)ccc(O)c21 | Non-Toxic | 0.9 |  |
|  |  | CCCCCC1=CC(C)(C)c2c(O)ccc(O)c2C1=O | Toxic |  |  |
| 1.77 | > 100 | O=C1C=CC2(CCCC2)c2c(O)ccc(O)c21 | Non-Toxic | 56.5 | inhibition (Platelet [5]): Dose-dependent effect; inhibition (Platelet [6]): Dose-dependent effect; inhibition (INH) [7]: 100%; inhibition (INH) [8]: 100%; Activity (Platelet [9]): inactive; inhibition (Platelet [10]): Active; inhibition (Platelet [11]): Active; Activity (Platelet [12]): inactive; inhibition (Platelet [13]): Active; Activity (Platelet [14]): inactive; Activity (Platelet [15]): inactive; Activity (Platelet [16]): inactive; Activity (Platelet [17]): inactive |
| 2 | 4 | CCCSc1nc(N[C@@H]2C[C@H]2c2ccc(F)c(F)c2)c2nnn([C@@H]3C[C@H](OCCO)[C@@H](O)[C@H]3O)c2n1 [TICAGRELOR] |  | 2 |  |
| 4.38 | > 100 | CC1C=CC(CO)c2c(O)c3c(c(O)c21)C(=O)C=CC3(C)C (stereo not given) | Non-Toxic | 22.83 |  |
| 12 | > 100 | Cc1c(C)c(O)c2c(c1O)C(=O)C=CC2(C)C | Non-Toxic | 8.35 |  |
|  |  | CCCCCCC1=CC(C)(C)c2c(O)ccc(O)c2C1=O | Toxic |  |  |
| 14.3 | > 100 | CC1(C)C=CC(=O)c2c(O)ccc(O)c21 | Non-Toxic | 7 |  |
| 11.5 | 15.8 | CC1C=CC(CO)c2c(O)c3c(c(O)c21)C(C)(C)C=CC3=O (stereo not given) | Non-Toxic | 1.37 |  |
| > 100 | > 100 | CC1C=CC(COC(=O)C2CCCCC2)c2c(O)c3c(c(O)c21)C(C)(C)C=CC3=O (stereo not given) | Non-Toxic |  |  |
| 17.1 | 11.9 | CCC1(CC)C=CC(=O)c2c(O)c3c(c(O)c21)CC=CC3 | Non-Toxic | 0.69 | inhibition (Platelet [5]): Dose-dependent effect; inhibition (Platelet [6]): Dose-dependent effect; inhibition (INH) [7]: 100%; inhibition (INH) [8]: 100%; Activity (Platelet [9]): inactive; inhibition (Platelet [18]): Active; inhibition (Platelet [19]): Active; Activity (Platelet [12]): inactive; inhibition (Platelet [20]): Active; inhibition (Platelet [21]): Active; Activity (Platelet [14]): inactive; Activity (Platelet [22]): Active; Activity (Platelet [23]): Active; Activity (Platelet [24]): Active |
| 20.6 | > 100 | CC1(C)C=CC(=O)c2c(O)c3c(c(O)c21)CC=CC3 | Non-Toxic | 4.86 |  |
| > 100 | > 100 | CC1C=CC(COC(=O)C2CCCCC2)c2c(O)c3c(c(O)c21)C(=O)C=CC3(C)C (stereo not given) | Non-Toxic |  |  |

| Compound | IC50 [2] [µM] | IC50 [3] [µM] | Activity (Platelet [1]) | Ratio IC50 [4] | also measured |
| --- | --- | --- | --- | --- | --- |
| O=C1C=CC2(CCCC2)c2c(O)c3c(c(O)c21)CC=CC3 | 25.5 | > 100 | Non-Toxic | 3.92 |  |
